The values that follow come from ChEMBL document CHEMBL6182829, “Developing peptide-based fusion inhibitors as an antiviral strategy utilizing coronin 1 as a template” (RSC Med Chem, 2025).

Active and inactive are the calls of the source. The rule behind the calls is not given here. Where a SMILES comes first, the peptide text is derived from it.

Assay [1] concerns Lipid bilayer. Nature of the assay: Inhibition of PEG-induced DOPC/DOPE/DOPG/CH (50/30/10/10 mol%) small unilamellar vesicles assessed as lipid mixing at 1:100 compound: lipid concentration preincubated for 10 mins followed by PEG addition by spectrofluorometric analysis (reference value: 67.8 +/- 2.7 %). Summed up:
(§1)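 Lipid mixing followed as FRET dilution. Vesicles carrying 0.8 mol% NBD-PE and Rh-PE mixed 1:9 with probe-free vesicles at 200 μM lipid. Peptide 2 μM added 10 min before 6% (w/v) PEG at 37 °C. NBD donor intensity rise recorded over time; TX-100 defines complete mixing.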

Assay [2] concerns Lipid bilayer. Briefly: Inhibition of PEG-induced DOPC/DOPE/DOPG/CH (40/30/10/20 mol%) small unilamellar vesicles assessed as lipid mixing at 1:100 compound: lipid concentration preincubated for 10 mins followed by PEG addition by spectrofluorometric analysis (reference value: 92.7 +/- 3.7 %). Summed up:
as §1

The subject of assay [3] is Lipid bilayer. Nature of the assay: Inhibition of PEG-induced DOPC/DOPE/DOPG (60/30/10 mol%) small unilamellar vesicles assessed as content mixing at 1:100 compound: lipid concentration preincubated for 10 mins followed by PEG addition by fluorescence based analysis (reference value: 16.7 +/- 0.6 %). The method, boiled down: (§2)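 Content mixing by Tb3+/DPA complex fluorescence. Vesicles loaded with 8 mM TbCl3 or 80 mM DPA, external probe removed by gel filtration. Mixed 1:1 at 200 μM lipid; peptide 2 μM added 10 min before 6% (w/v) PEG, 37 °C. Normalised to co-encapsulated and detergent-treated samples.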

For assay [4], the system named is Lipid bilayer. Briefly: Inhibition of PEG-induced DOPC/DOPE/DOPG/CH (50/30/10/10 mol%) small unilamellar vesicles assessed as content mixing at 1:100 compound: lipid concentration preincubated for 10 mins followed by PEG addition by fluorescence based analysis (reference value: 11.4 +/- 0.4 %). The method, boiled down: as §2
The subject of assay [5] is Lipid bilayer. Nature of the assay: Inhibition of PEG-induced DOPC/DOPE/DOPG/CH (40/30/10/20 mol%) small unilamellar vesicle assessed as content mixing at 1:100 compound: lipid concentration preincubated for 10 mins followed by PEG addition by fluorescence based analysis (reference value: 23.0 +/- 0.9 %). Summed up: as §2
Assay [6] deals with Lipid bilayer. Briefly: Inhibition of PEG-induced DOPC/DOPE/DOPG/CH (50/30/10/10 mol%) small unilamellar vesicles assessed as content leakage at 1:100 compound: lipid concentration preincubated for 10 mins followed by PEG addition by fluorescence based analysis (reference value: 13.6 +/- 0.5 %). The method, boiled down:
(§3)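 Leakage read as loss of fluorescence from vesicles co-encapsulating 8 mM TbCl3 and 80 mM DPA, external probe removed. Lipid 200 μM; peptide 2 μM added 10 min before 6% (w/v) PEG at 37 °C. 100% leakage set with 0.1% (w/v) Triton X-100.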

The subject of assay [7] is Lipid bilayer. Nature of the assay: Binding affinity to DOPC/DOPE/DOPG (60/30/10 mol%) small unilamellar vesicles assessed as membrane organization and dynamic by measuring increase in fluorescence intensity at 1:100 compound: lipid concentration by tryptophan fluorescence based spectrofluorometric analysis. The method, boiled down: (§4)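 Tryptophan fluorescence spectra of the peptide recorded in buffer and with SUVs. Lipid:peptide 100:1, total lipid 200 μM, in 10 mM TES, 100 mM NaCl, 1 mM CaCl2, 1 mM EDTA, pH 7.4. At least three independent measurements averaged.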

Assay [8] relates to Lipid bilayer. Briefly: Binding affinity to DOPC/DOPE/DOPG/CH (50/30/10/10 mol%) small unilamellar vesicles assessed as membrane organization and dynamic by measuring increase in fluorescence intensity at 1:100 compound: lipid concentration by tryptophan fluorescence based spectrofluorometric analysis. Summed up: as §4
The subject of assay [9] is Lipid bilayer. Nature of the assay: Inhibition of PEG-induced DOPC/DOPE/DOPG/CH (50/30/10/10 mol%) small unilamellar vesicles assessed as content mixing at 1:100 compound: lipid concentration preincubated for 10 mins followed by PEG addition by fluorescence based analysis relative to control. Summed up:
as §2

The subject of assay [10] is Lipid bilayer. Briefly: Inhibition of PEG-induced DOPC/DOPE/DOPG/CH (40/30/10/20 mol%) (20 CH) small unilamellar vesicles fusion assessed as content mixing at 1:100 compound: lipid concentration preincubated for 10 mins followed by PEG addition by spectrofluorometric analysis. The method, boiled down: as §2
The subject of assay [11] is Lipid bilayer. Nature of the assay: Disruption of interfacial region in DOPC/DOPE/DOPG/CH (40/30/10/20 mol%) small unilamellar vesicles at 2 to 10 uM by TMA-DPH based fluorescence anisotropy. As to conditions: dose 2-10 µM. The method, boiled down: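 TMA-DPH steady-state anisotropy in SUVs (200 μM total lipid) across a range of peptide concentrations. Excitation 360 nm, emission 428 nm, 5 nm slits. Buffer 10 mM TES, 100 mM NaCl, 1 mM CaCl2, 1 mM EDTA, pH 7.4, 37 °C. Anisotropy from polarised intensities with G-factor correction; mean ± S.E. of at least three measurements.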
(In fluorescence polarisation assays a small probe gives low polarisation when free and higher when bound to something large.)

Assay [12] has as its system Lipid bilayer. Nature of the assay: Inhibition of interfacial polarity in DOPC/DOPE/DOPG (60/30/10 mol%) small unilamellar vesicles assessed as decrease in interfacial polarity at 2 to 10 uM by TMA-DPH fluorescence analysis. As to conditions: dose 2-10 µM. The method, boiled down: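 Interfacial polarity from TMA-DPH mean fluorescence lifetime in SUVs across peptide concentrations. TCSPC with 340 nm pulsed LED excitation, Ludox for IRF, 10 000 peak counts. Multi-exponential fits with χ2 ≤ 1.2; intensity-averaged lifetime. Run at 37 °C, pH 7.4 TES buffer, 200 μM lipid.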

Assay [13] relates to Influenza A virus H3N2. Briefly: Antiviral activity against Influenza A virus X-31 (H3N2) infected in human A549 cells assessed as inhibition of viral infection incubated for 48 hrs post infection by hemagglutination assay (reference value: 4 No unit). The class given is functional.
The subject of assay [14] is Influenza A virus H3N2. Nature of the assay: Antiviral activity against Influenza A virus X-31 (H3N2) infected in MDCK cells assessed as inhibition of viral infection preincubated for 48 hrs followed by viral infection for 45 mins by MTT assay. The following applies: X-31, MDCK. The class given is functional, organism-based. The method, boiled down: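 A549 or MDCK cells seeded 1.5 × 10^4 per well, grown 24 h. Virus premixed with two-fold serial peptide dilutions in serum-free medium with trypsin (2.5 μg ml-1). Cells infected 45 min at 37 °C, washed, then kept 48 h in medium with 0.1% FBS, 0.3% BSA and trypsin. MTT 4 h, absorbance 570 nm. CPE inhibition normalised to cell and virus controls, dose-response fit for EC50; at least 3 sets.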
A general note: Formazan colour is commonly taken as a measure of viable cells.

Assay [15] relates to Lipid bilayer. Nature of the assay: Inhibition of PEG-induced DOPC/DOPE/DOPG/CH (40/30/10/20 mol%) small unilamellar vesicles assessed as content leakage at 1:100 compound: lipid concentration preincubated for 10 mins followed by PEG addition by spectrofluorometric analysis. Summed up: as §3

`CC[C@H](C)[C@H](NC(=O)[C@H](CC(C)C)NC(=O)[C@H](C)NC(=O)[C@@H](NC(=O)[C@H](Cc1ccccc1)NC(=O)[C@H](CCCCN)NC(=O)[C@@H]1CCCN1C(=O)[C@H](CC(N)=O)NC(=O)[C@@H](NC(=O)[C@H](C)NC(=O)[C@H](CS)NC(=O)[C@H](Cc1ccccc1)NC(=O)CNC(=O)[C@H](CO)NC(=O)[C@H](CC(=O)O)NC(=O)[C@H](Cc1c[nH]c2ccccc12)NC(=O)[C@@H](NC(=O)[C@@H](N)[C@@H](C)O)[C@@H](C)O)C(C)C)C(C)C)C(=O)N[C@@H](CS)C(=O)N[C@@H](CC(=O)O)C(=O)N[C@@H](Cc1c[nH]c2ccccc12)C(=O)N[C@@H](CO)C(=O)NCC(=O)O` (H-TTWDSGFCAVNPKFVALICDWSG-OH): the inhibition in the assay on Lipid bilayer [1] was found to be 72.1%; in the assay on Lipid bilayer [2], 100%; in the assay with Lipid bilayer [3], 9.8%; in the assay with Lipid bilayer [4] it was 8.1%; in the assay on Lipid bilayer [5], 15.5%; in the assay with Lipid bilayer [6], 8.3%. For the same compound, the values for the inhibition in the assay on Lipid bilayer [9] and in the assay on Lipid bilayer [12] were 30% and “Active; Partial Reduction Is Observed”, respectively. In addition, the outcome in the assay on Lipid bilayer [7] and with Lipid bilayer [8] was Active. In the assay on Lipid bilayer [10], the inhibition entry was “Active”. In addition, the Activity entry with Lipid bilayer [11] is “Active; Less Stiff In Membranes”; in the assay on Influenza A virus H3N2 [13], 0. For the same compound, in the assay on Influenza A virus H3N2 [14], the 50% effective concentration (EC50) is around 21.6 µM. Moreover, the inhibition entry in the assay with Lipid bilayer [15] was “inactive”.

In general, inhibition refers to how much of the control response was suppressed. A word on the EC50: it is the concentration at which the effect is half-maximal.
